According to ChEMBL document CHEMBL5316310, “Discovery of MK-8189, a Highly Potent and Selective PDE10A Inhibitor for the Treatment of Schizophrenia” (J Med Chem, 2023):
Converted amounts (≈) assume the structure as drawn.

Experiments:
[1] = Mutagenicity in Salmonella typhimurium by Ames test; type: toxicity; settings: salmonella enterica subsp. enterica serovar typhimurium
[2] = Protein binding in human plasma assessed as unbound fraction; type: ADME, cell-free
[3] = biological target: Sodium channel protein type 5 subunit alpha (Homo sapiens, UniProt Q14524); test: Inhibition of Nav1.5 (unknown origin)
[4] = Inhibition of IKS channel (unknown origin); parameters: species or system Homo sapiens
[5] = Plasma concentration in rat at 0.16 mg/kg, po measured after 1 hr; type: ADME, organism-based
Outline: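 Rat novel object recognition (episodic memory) study, orally dosed. Plasma drawn 1 h post dose at end of the experiment for compound level. n = 4/group, reported as mean (SEM).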

[6] = biological target: Voltage-gated inwardly rectifying potassium channel KCNH2 (Homo sapiens, UniProt Q12809); test: Displacement of MK499 from hERG; type: toxicity
[7] = biological target: Voltage-dependent L-type calcium channel subunit alpha-1C (Homo sapiens, UniProt Q13936); test: Inhibition of Cav1.2 (unknown origin)
[8] = Solubility of compound in acidic simulated gastric fluid; type: physicochemical; settings: simulated gi fluid
[9] = Plasma concentration in MK-801-induced psychosis rat model at 0.75 mg/kg, po administered 1 hr prior to MK-801 administration and measured after 90 mins; type: ADME, organism-based; settings: time 150 min
Outline: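 Rats dosed orally, then MK-801 1 h later; locomotor activity recorded over 90 min. Plasma drawn 2.5 h post dose at end of the study and assayed for compound. n = 8/group, reported as mean (SEM).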

[10] = Substrate activity at monkey P-gp assessed as efflux ratio; type: ADME, Macaca mulatta; settings: rhesus monkey
[11] = Plasma clearance in Rhesus monkey at 0.5 mg/kg, iv by LC-MS/MS analysis; type: ADME, organism-based, Macaca mulatta
Outline: (§1)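 IV bolus in DMSO/PEG400 (1:1). Male Wistar–Hannover rats (n = 3, ~300 g): 2 mg/kg via jugular cannula, sampled 0.03–24 h. Male rhesus (n = 3): 0.5 mg/kg into saphenous or cephalic vein, sampled to 24 h. Plasma (EDTA) analysed by LC-MS/MS after acetonitrile precipitation. Non-compartmental analysis; CL = dose/AUC0-inf; t1/2 from log-linear regression of the terminal phase. Values are means.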

[12] = Selectivity ratio of Ki for Rhesus monkey PDE2A3 transfected in AD293 cells cytosolic fraction to Ki for human PDE10A2 transfected in human AD293 cells cytosolic fraction; type: cell-based
[13] = biological target: T1, cAMP and cAMP-inhibited cGMP 3',5'-cyclic phosphodiesterase 10A (Homo sapiens, UniProt Q9Y233); test: Inhibition of human PDE10A2 transfected in human AD293 cells cytosolic fraction using cAMP as substrate by fluorescence polarization assay; type: subcellular, Cytosol
[14] = Volume of distribution at steady state in Rhesus monkey at 0.5 mg/kg, iv by LC-MS/MS analysis; type: ADME, organism-based, Macaca mulatta; settings: in vivo, read-out: Vdss
Outline: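 Three male rhesus monkeys received a 0.5 mg/kg IV bolus into the saphenous or cephalic vein, dosed from a 5 mg/mL solution in DMSO:PEG400 (1:1). EDTA plasma was collected from pre-dose to 24 h. Samples were protein-precipitated with acetonitrile and quantified by positive-ion APCI LC-MS/MS. Vdss was obtained by non-compartmental analysis as clearance × mean residence time, and values are means (n = 3).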

[15] = In vivo receptor occupancy at PDE10A receptor in MK-801-induced psychosis rat model striatum at 0.25 mg/kg, po administered 1 hr prior to MK-801 administration and measured after 90 mins; type: functional; settings: time 2.5 hrs
Outline: (§2)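 Rats in the MK-801 locomotor study were dosed orally at 0.25, 0.50 or 0.75 mg/kg. Plasma was taken 2.5 h post dose and drug levels measured. Striatal PDE10A occupancy was derived from plasma concentration using the [3H]MK-8193 ex vivo occupancy relation. n = 8/group; mean (SEM).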

[16] = In vivo receptor occupancy at PDE10A receptor in rat striatum at 0.25 mg/kg, po measured after 1 hr; type: functional
Outline: (§3)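 Striatal PDE10A occupancy in rats given the compound orally during the novel object recognition test. Occupancy was not measured directly but derived from plasma concentration taken 1 h post dose. n = 4/group, reported as mean (SEM).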

P-gp (ABCB1) = P-gp (ABCB1) (Homo sapiens, UniProt P08183); test: Substrate activity at human P-gp assessed as efflux ratio; type: ADME; settings: not told
[17] = Volume of distribution at steady state in Wistar-Hannover rat at 2 mg/kg, iv by LC-MS/MS analysis; type: ADME, organism-based; settings: in vivo, read-out: Vdss
Outline: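 Male Wistar–Hannover rats (~300 g, n = 3) received a 2 mg/kg IV bolus through a jugular vein cannula, dosed from a 5 mg/mL solution in DMSO/PEG400 (1:1). EDTA blood was sampled from pre-dose to 24 h. Plasma was protein-precipitated with acetonitrile and analysed by positive-ion APCI LC-MS/MS. Vdss was calculated non-compartmentally as plasma clearance × mean residence time and reported as the mean.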

[18] = Selectivity ratio of Ki for N-terminal GST-tagged and C-terminal His-tagged human recombinant PDE7A (122 to 456 residues) expressed in baculovirus-infected Sf9 cells to Ki for human PDE10A2 transfected in human AD293 cells cytosolic fraction
[19] = Solubility of compound in FaSSIF; type: physicochemical; settings: simulated gi fluid
[20] = Toxicity in rat assessed as weight gain; settings: in vivo
[21] = Selectivity ratio of Ki for N-terminal GST-tagged human recombinant PDE4A1A (1 to 647 residues) expressed in baculovirus-infected Sf9 cells to Ki for human PDE10A2 transfected in human AD293 cells cytosolic fraction
[22] = Selectivity ratio of Ki for N-terminal GST-tagged human recombinant PDE5A1 (1 to 875 residues) expressed in baculovirus-infected Sf9 cells to Ki for human PDE10A2 transfected in human AD293 cells cytosolic fraction
[23] = Half life in Rhesus monkey at 0.5 mg/kg, iv by LC-MS/MS analysis; type: ADME, organism-based, Macaca mulatta; settings: in vivo; outline: as §1
[24] = In vivo receptor occupancy at PDE10A receptor in rat striatum at 0.08 mg/kg, po measured after 1 hr; type: functional; outline: as §3
[25] = Selectivity ratio of Ki for N-terminal GST-tagged human recombinant PDE1A expressed in baculovirus-infected Sf9 cells to Ki for human PDE10A2 transfected in human AD293 cells cytosolic fraction
[26] = Selectivity ratio of Ki for N-terminal GST-tagged full length human recombinant PDE8A1 expressed in baculovirus-infected Sf9 cells to Ki for human PDE10A2 transfected in human AD293 cells cytosolic fraction
[27] = In vivo receptor occupancy at PDE10A receptor in MK-801-induced psychosis rat model striatum at 0.75 mg/kg, po administered 1 hr prior to MK-801 administration and measured after 90 mins; type: functional; settings: time 2.5 hrs; outline: as §2
[28] = Plasma clearance in Wistar-Hannover rat at 2 mg/kg, iv by LC-MS/MS analysis; type: ADME, organism-based; outline: as §1
[29] = biological target: T1, cAMP and cAMP-inhibited cGMP 3',5'-cyclic phosphodiesterase 10A; test: Inhibition of human recombinant full length PDE10A
[30] = Selectivity ratio of Ki for N-terminal GST-tagged human recombinant PDE11A4 (1 to 943 residues) expressed in baculovirus-infected Sf9 cells to Ki for human PDE10A2 transfected in human AD293 cells cytosolic fraction
[31] = Lipophilicity, log D of the compound; type: physicochemical; settings: octanol/water

T1 sequence (Q9Y233 whole entry): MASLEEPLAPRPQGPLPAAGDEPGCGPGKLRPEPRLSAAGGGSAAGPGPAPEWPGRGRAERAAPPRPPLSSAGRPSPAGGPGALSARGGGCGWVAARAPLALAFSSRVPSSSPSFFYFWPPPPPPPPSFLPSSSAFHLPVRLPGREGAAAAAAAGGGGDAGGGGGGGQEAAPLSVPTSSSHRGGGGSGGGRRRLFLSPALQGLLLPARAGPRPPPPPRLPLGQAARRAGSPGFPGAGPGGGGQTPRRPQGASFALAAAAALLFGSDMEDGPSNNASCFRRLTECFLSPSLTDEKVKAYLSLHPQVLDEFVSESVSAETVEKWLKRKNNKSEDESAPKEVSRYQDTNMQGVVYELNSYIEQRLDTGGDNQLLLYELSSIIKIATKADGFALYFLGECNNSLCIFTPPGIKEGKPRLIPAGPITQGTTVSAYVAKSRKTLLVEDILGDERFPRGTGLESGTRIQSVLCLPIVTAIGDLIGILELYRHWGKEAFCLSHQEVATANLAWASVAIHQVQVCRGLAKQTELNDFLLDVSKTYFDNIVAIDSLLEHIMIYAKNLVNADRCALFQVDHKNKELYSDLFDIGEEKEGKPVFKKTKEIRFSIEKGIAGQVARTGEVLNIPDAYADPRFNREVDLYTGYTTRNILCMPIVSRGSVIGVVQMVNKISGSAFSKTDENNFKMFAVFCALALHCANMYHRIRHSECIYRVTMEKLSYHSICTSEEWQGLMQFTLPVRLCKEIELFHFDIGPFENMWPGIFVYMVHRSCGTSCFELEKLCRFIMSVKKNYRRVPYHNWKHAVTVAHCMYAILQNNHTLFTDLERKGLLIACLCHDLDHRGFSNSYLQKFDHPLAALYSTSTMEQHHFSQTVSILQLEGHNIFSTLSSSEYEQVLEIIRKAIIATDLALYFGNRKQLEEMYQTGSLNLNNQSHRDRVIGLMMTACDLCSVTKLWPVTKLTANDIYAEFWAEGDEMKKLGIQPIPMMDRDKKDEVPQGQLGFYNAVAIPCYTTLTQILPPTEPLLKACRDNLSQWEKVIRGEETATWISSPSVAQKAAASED
Voltage-dependent L-type calcium channel subunit alpha-1C, sequence (Q13936 whole entry): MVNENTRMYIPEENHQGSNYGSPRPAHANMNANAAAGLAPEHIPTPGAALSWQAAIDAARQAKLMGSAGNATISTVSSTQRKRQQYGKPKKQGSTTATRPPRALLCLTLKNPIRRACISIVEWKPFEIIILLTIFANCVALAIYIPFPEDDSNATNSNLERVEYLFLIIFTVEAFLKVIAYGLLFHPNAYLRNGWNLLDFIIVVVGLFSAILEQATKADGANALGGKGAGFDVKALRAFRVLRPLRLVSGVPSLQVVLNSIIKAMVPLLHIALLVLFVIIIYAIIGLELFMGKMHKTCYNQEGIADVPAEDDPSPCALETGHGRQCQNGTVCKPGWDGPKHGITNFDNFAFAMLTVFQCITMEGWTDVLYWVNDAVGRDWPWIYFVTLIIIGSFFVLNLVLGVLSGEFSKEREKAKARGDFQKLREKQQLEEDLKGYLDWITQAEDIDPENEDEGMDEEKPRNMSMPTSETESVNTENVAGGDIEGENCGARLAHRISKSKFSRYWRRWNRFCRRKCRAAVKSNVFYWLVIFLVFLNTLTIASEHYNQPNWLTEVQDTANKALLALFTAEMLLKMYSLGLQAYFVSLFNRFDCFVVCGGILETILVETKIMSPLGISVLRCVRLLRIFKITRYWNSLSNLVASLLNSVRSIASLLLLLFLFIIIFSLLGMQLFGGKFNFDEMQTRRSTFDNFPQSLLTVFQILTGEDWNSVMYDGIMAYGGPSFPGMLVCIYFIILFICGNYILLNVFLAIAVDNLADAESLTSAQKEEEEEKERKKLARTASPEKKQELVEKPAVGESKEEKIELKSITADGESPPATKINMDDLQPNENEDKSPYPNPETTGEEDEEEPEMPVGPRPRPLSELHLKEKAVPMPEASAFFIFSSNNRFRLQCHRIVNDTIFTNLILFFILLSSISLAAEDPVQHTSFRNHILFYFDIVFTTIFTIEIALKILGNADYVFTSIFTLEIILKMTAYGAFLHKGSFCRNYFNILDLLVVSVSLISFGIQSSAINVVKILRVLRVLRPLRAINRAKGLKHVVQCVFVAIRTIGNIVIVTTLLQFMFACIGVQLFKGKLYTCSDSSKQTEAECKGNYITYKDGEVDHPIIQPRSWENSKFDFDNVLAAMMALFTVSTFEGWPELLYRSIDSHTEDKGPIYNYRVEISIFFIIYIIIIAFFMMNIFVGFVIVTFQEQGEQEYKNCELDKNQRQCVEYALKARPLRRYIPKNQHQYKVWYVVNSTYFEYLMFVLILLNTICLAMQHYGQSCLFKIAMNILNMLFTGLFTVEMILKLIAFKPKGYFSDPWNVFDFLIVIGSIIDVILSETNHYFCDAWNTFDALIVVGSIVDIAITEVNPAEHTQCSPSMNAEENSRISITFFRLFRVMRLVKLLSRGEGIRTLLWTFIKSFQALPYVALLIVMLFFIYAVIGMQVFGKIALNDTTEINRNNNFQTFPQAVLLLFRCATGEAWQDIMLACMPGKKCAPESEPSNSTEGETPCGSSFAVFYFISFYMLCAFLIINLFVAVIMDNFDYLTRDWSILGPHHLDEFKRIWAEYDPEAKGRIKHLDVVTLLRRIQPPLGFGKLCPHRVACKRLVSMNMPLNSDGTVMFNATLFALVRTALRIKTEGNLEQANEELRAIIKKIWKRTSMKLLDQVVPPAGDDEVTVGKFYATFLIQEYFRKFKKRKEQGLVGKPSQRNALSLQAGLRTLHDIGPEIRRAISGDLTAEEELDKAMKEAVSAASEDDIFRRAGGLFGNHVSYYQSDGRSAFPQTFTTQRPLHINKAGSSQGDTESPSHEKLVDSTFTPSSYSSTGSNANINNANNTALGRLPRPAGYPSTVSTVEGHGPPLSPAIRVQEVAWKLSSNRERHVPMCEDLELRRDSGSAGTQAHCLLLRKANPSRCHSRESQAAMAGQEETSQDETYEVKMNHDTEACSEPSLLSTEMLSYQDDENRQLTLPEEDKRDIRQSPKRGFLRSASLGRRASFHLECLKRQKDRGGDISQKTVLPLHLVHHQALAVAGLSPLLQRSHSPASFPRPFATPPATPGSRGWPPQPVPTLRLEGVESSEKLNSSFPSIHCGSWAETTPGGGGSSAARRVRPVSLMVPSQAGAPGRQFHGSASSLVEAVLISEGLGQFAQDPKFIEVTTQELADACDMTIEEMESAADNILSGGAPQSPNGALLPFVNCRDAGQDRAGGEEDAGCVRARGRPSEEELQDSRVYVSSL
P-gp (ABCB1), sequence (P08183 whole entry): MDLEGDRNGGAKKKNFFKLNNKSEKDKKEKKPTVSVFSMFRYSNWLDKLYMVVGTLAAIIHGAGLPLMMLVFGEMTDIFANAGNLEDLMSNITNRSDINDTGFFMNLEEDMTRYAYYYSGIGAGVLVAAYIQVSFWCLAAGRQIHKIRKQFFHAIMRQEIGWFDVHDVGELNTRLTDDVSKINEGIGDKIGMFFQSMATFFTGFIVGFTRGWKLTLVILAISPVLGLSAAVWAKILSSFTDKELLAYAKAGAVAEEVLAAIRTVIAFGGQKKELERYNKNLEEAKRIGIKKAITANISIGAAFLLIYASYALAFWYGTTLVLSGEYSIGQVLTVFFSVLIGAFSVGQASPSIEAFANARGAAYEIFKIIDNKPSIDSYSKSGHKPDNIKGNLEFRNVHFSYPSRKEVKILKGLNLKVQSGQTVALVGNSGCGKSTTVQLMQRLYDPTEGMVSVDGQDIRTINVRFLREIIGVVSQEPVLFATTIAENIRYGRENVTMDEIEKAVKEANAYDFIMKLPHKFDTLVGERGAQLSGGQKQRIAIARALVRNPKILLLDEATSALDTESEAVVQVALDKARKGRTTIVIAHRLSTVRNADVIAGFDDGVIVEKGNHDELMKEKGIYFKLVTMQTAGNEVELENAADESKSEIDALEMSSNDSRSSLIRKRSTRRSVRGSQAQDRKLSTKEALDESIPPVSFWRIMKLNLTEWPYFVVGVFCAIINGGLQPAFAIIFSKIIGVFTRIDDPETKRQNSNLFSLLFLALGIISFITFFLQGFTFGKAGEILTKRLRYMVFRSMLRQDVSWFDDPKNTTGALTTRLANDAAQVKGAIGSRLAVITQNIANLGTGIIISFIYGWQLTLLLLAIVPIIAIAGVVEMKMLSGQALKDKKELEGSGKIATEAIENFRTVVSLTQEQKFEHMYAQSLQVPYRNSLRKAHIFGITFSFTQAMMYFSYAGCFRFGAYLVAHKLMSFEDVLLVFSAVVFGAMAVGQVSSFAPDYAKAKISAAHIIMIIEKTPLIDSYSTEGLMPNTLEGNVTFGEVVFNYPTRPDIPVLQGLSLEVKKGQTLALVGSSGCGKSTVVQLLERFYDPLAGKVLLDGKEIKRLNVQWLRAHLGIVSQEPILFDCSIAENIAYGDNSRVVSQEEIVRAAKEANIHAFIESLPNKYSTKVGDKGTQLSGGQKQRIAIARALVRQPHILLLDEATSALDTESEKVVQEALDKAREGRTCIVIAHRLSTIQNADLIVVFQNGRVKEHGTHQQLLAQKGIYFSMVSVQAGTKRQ

With Cc1ccc([C@H]2C[C@@H]2COc2cc(NCc3nnc(C)s3)nc(C)n2)nc1 [MK-8189] the Activity [1] was “Non-Toxic”, the Fu [2] was 4% and the IC50 [3] was over 30 µM. It also gave an IC50 [4] of over 30 µM, a concentration at 1 h [5] of 18 nM and an IC50 [6] of 33 µM. The IC50 [7] was over 30 µM, the solubility [8] was 5000 µg/mL (≈ 13.1 mM) and the concentration at 2.5 h [9] was 50 nM. For the same compound, the Ratio [10] was under 2, the clearance [11] was 9.3 mL/min/kg and the Ratio Ki [12] was over 500000. For the same compound, the Ki [13] was 0.029 nM, the Vd [14] was 1.4 L/kg and the Occ [15] was 25%. The Occ [16] was 34%, the efflux ratio (P-gp (ABCB1)) was under 2 and the Vd [17] was 0.93 L/kg. For the same compound, the Ratio Ki [18] was over 500000, the solubility [19] was 170 µg/mL (≈ 0.444 mM) and the Activity [20] was “Non-Toxic”. The Ratio Ki [21] was over 500000, the Ratio Ki [22] was over 500000 and the t1/2 [23] was 4.2 h. The Occ [24] was 24%, the Ratio Ki [25] was over 500000 and the Ratio Ki [26] was over 500000. For the same compound, the Occ [27] was 50%, the clearance [28] was 21.3 mL/min/kg and the IC50 [29] was 0.0016 µM. For the same compound, the Ratio Ki [30] was over 500000 and the logD [31] was 2.1.
